PKD1 kinase inh = PKD1 (human) kinase inhibition; inhibition, % (no concentration beside the values); PKD1 kinase fluorescence polarization assay; 200,000 tested, 0.056% active
ABCG2 inh = inhibitors of human ABCG2 transporter, ABCB1 counter-screen. 190,000 tested, 0.1% active. Q9UNQ0. IgMXP3 cells, JC-1 efflux, flow cytometry. inhibition, % at 6.6 µM;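 active = inhibition above 80%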;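 also: 0% = DMSO and 100% = nicardipine control wells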
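Read-out basis: Efflux inhibition in percent versus controls | Test system: ABCG2 IgMXP3 and barcoded ABCB1 CCRF-Adr cell mix | Quantity: 3 million cells/mL in well | Schedule: 10 min at 25 °C | Control set: Nicardipine as high control, DMSO as low control | Reagent: JC-1 as fluorescent efflux pump substrate | Signal: Flow cytometry of retained JC-1 fluorescence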
GSH fluor = GSH bead compound fluorescence profile. fluorescence (KMESF) at 10 µM. GSH beads flow cytometry, compound fluorescence 488/530 nm; hits give high values. 190,000 tested, 0.25% active; in the data active = fluorescence above about 89;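 also: glutathione beads carrying GST-tagged Bcl family fusion proteins plus one bare bead set; values are compound well signal with DMSO vehicle wells as background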
Avidin fluor = compound fluoresces at 488/530 nm on avidin beads; fluorescence (KMESF) at 10 µM; 220,000 tested, 0.38% active; compound fluorescence 488/530 nm, flow cytometry; hits give high values; in the data active = fluorescence above about 47
L major viab = inhibitors of Leishmania major promastigote growth. Leishmania major promastigotes, resazurin fluorescence viability. inhibition, % at 10 µM. 200,000 tested, 9% active;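 also: promastigotes grown with compound for 44 hours at 28 °C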
ABCB1 block = blocks JC-1 efflux by human ABCB1 transporter. P08183. inhibition, % at 6.6 µM. AID 1326. CCRF-Adr cells, flow cytometry. 190,000 tested, 0.067% active; in the data active = inhibition above about 40%;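 also: 0% = vehicle and 100% = reference inhibitor; higher value means more JC-1 retained so stronger ABCB1 efflux block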
Target sequence (P08183 whole entry, looked up): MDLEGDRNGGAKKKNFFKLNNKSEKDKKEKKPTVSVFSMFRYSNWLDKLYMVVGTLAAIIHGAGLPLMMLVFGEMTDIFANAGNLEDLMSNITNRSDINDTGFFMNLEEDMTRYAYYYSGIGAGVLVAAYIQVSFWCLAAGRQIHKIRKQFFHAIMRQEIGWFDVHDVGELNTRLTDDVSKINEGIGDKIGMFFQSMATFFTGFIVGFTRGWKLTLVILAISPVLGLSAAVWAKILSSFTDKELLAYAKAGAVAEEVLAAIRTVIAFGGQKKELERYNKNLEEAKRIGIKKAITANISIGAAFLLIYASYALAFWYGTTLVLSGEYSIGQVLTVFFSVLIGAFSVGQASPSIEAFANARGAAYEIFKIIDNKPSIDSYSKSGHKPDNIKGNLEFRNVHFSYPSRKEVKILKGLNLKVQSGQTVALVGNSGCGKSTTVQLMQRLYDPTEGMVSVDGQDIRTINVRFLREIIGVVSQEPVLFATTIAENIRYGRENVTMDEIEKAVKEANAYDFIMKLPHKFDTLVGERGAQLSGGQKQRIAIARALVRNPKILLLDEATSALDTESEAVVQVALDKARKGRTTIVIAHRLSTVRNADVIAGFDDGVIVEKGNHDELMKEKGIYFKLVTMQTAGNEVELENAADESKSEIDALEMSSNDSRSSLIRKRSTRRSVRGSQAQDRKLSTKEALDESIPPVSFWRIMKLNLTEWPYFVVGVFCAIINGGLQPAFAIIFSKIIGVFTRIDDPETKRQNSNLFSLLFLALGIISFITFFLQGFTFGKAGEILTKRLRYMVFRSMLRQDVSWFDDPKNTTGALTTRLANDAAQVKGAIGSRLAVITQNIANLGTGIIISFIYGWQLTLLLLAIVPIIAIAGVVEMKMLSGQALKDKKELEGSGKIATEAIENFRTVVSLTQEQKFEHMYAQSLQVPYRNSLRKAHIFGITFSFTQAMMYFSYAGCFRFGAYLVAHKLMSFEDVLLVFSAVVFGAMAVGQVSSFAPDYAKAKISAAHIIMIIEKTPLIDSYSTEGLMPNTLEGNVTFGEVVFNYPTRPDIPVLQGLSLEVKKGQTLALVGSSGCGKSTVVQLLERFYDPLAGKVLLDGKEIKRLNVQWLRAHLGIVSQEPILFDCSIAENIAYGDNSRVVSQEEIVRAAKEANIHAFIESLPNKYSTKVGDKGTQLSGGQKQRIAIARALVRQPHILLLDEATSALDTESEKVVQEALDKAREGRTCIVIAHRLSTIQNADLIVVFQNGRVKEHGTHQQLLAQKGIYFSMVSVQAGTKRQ
* hit, by the source's call; nt = no result shown. This is one part of a sample in which hits are shown more often than they occur. Rule as the data show it, unless noted: active = inhibition above about 50%; inactive = the rest.

SMILES	PKD1 kinase inh	ABCG2 inh	GSH fluor	Avidin fluor	L major viab	ABCB1 block
C/C(=N/NS(=O)(=O)c1ccc(C)cc1)c1cccc(NC(=O)c2cccc(Cl)c2)c1	-8	0	10	8	9	-1
CCN(CC)c1ccc(NC(=O)c2ccc3c(c2)c(C)c(C)n3C)cc1	0	-2	11	11	45	-1
CC(C)(C)C(=O)Nc1nnc(CC(=O)NCc2ccccc2)s1	-6	2	18	9	-5	0
OC(COCCOc1ccc(Br)cc1)CN1CCN(Cc2ccccc2)CC1 (configuration not stated)	-8	2	7	1	85*	2
O=C(CSc1n[nH]c(-c2cc(Cl)ccc2Cl)n1)NCCN1C(=O)CSC1=O	2	8	10	3	-1	0
COc1ccc2c(c1)c(=O)c(C(=O)c1ccccc1)cn2Cc1ccc(C)cc1	-3	18	16	6	52*	3
CCOC(=O)C1CCN(Cc2ccc(F)c(F)c2)CC1	-3	4	25	24	80*	0
CCN(CC)c1ccc(NC(=O)c2ccccc2)cc1S(=O)(=O)Nc1ccccc1OC	5	-5	8	7	100*	-2
COc1ccc2[nH]c(=O)c(CN(Cc3cccs3)C(=S)Nc3cccc(C)c3)cc2c1	-10	7	9	10	100*	2
Cc1[nH]n2c(=O)c3c(nc2c1-c1ccccc1)CCCC3	7	43	13	9	99*	2
O=C1CN(C(=O)c2cc([N+](=O)[O-])ccc2Cl)C(c2ccc(F)cc2)c2cc(F)ccc2N1 (configuration not stated)	-13	25	5	8	79*	11
O=C(CN1CCN(c2ncccn2)CC1)N1CCCc2c1c(=O)oc1ccc(O)cc21	12	9	23	6	-4	1
O=[N+]([O-])c1cc(/C=N/O)ccc1Sc1ccccc1	4	36	24	23	78*	1
Oc1ccc(CN2CCCCC2)c2cccnc12	-2	-2	21	3	101*	0
O=C(NCC1CCCO1)C1CCN(S(=O)(=O)c2cccc3nonc23)CC1 (configuration not stated)	3	0	26	35	-3	0
O=C(Nc1ccncc1)c1cc(F)cc(F)c1	-11	0	21	10	19	0
O=C1c2ccccc2NC(c2ccc3c(c2)OCO3)N1O (configuration not stated)	1	0	17	36	-10	0
Cc1cc(C)cc(NC(=O)CSc2nc3c(oc4ccccc43)c(=O)n2-c2ccccc2)c1	11	0	14	10	61*	0
Cc1cccc2cc(C#N)c(NCCCNS(=O)(=O)c3ccc(Cl)cc3)nc12	nt	nt	nt	8	nt	nt
O=C(NC(=S)N1CCCc2ccccc21)c1ccc(Cl)cc1	-6	8	5	9	64*	0
NNC(=O)c1cc(-c2cccs2)nc2ccccc12	nt	nt	nt	17	nt	nt
Cc1ccc(S(=O)(=O)Nc2c(C)n(C)n(-c3ccccc3)c2=O)cc1C(=O)NCc1ccccn1	-7	-2	29	14	-3	-3
CCCCNC(=O)N1CCc2ccccc2C1	-7	0	13	6	-7	nt
COc1ccc(OCCOCCN2CCc3ccccc3C2)cc1	5	1	62	13	93*	1
O=C(CN1CCCc2ccccc21)N/N=C/c1ccccc1	-5	14	11	8	12	0
SMILES	PKD1 kinase inh	ABCG2 inh	GSH fluor	Avidin fluor	L major viab	ABCB1 block
O=S1(=O)CCC(NC(=S)SCCOc2ccccc2)C1 (configuration not stated)	-5	3	25	11	92*	0
O=C(CN1C(=O)/C(=C2\SC(=S)N(C3CCS(=O)(=O)C3)C2=O)c2ccccc21)Nc1ccccc1 (configuration not stated)	-14	-7	10	22	91*	-1
O=C(CN1CCCC1)Nc1ccc(Oc2ccc(NC(=O)CN3CCCC3)cc2)cc1	3	1	12	38	79*	0
Cc1ccc(C)c(N(CC(N)=O)S(C)(=O)=O)c1	-10	5	20	9	-9	1
COc1ccccc1/C=C/C=C1\Oc2c(ccc(O)c2CN2CCN(CCO)CC2)C1=O	1	5	15	127*	35	4
CCC(C)NCCCOc1cc(Cl)ccc1Cl (configuration not stated)	-8	2	5	7	100*	0
CC1CN(S(=O)(=O)c2ccc(C(=O)Nc3nnc(-c4ccc5c(c4)CCCC5)o3)cc2)CC(C)O1 (configuration not stated)	0	0	28	6	99*	0
CCOC(=O)N1CCN(CC(O)COCCC23CC4CC(CC(C4)C2)C3)CC1 (configuration not stated)	-6	0	52	12	87*	0
O=C(Nc1cccc(S(=O)(=O)N2CCCCCC2)c1)c1ccc2c(c1)OCO2	-6	25	8	13	23	2
COc1ccc(S(=O)(=O)N2CCCC2C(=O)Nc2nc3c(s2)CCCC3)cc1 (configuration not stated)	-6	39	35	15	90*	2
CC1CCN(CC(=O)Nc2cccc(C(=O)Nc3cccc(C(F)(F)F)c3)c2)CC1	-7	9	9	17	82*	nt
CC(O)CCc1ccc(O)cc1 (configuration not stated)	-9	0	14	11	-3	0
O=C(CCC(=O)c1cccs1)OCc1nc2ccccc2s1	4	0	13	11	-8	0
C/C(=N\NC(=O)C1CC1(c1ccccc1)c1ccccc1)c1cccc([N+](=O)[O-])c1 (configuration not stated)	9	21	7	15	60*	2
Cc1ccc(-c2cc(C(=O)N/N=C/c3c(C)nn(C)c3C)c3ccccc3n2)c(C)c1	2	0	62	10	100*	1
O=c1nc(N/N=C/C=C/c2ccccc2)cn[nH]1	nt	nt	nt	6	nt	nt
CC1CCCC(C)N1C(=O)COc1ccc([N+](=O)[O-])cc1Cl (configuration not stated)	7	13	17	7	3	4
COc1cc(NS(=O)(=O)c2ccc(OC)c(C)c2C)c(OC)cc1Cl	-3	2	22	7	100*	1
Cc1ccsc1/C=C/c1ccc2cccc(O)c2n1	-1	15	33	12	98*	0
CCOC(=O)N=Nc1c(O)n(CC(=O)OC)c2ccccc12	-3	2	13	7	3	0
Cc1cc(N2CCN(C)CC2)nc2ccc(NC(=O)c3ccc(Br)o3)cc12	-8	13	34	5	92*	4
Cc1cc(Cl)c(OCCCCN2CCOCC2)c(Br)c1	-3	6	16	12	98*	0
